# Screening data (PubChem BioAssay)
# An excerpt weighted towards active compounds, which were near 2.7% of everything screened.
# OX1R antag-1: human HCRTR1 antagonism; CHO/OX1R cells, Fluo-8 calcium fluorescence, orexin A; inhibition, % at 5 µM; AID 434989; actives 0.43% (n = 330,000);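 active = inhibition above its plate's threshold, mean inhibition of all tested compounds on the plate plus 3 SD, cut at about 37% in these data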;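 note: 0% = orexin A challenge wells and 100% = SB-334867-A antagonist wells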
# CHO parental Ca: counter-screen: ATP calcium response change in parental CHO cells; parental CHO-K1, ATP-induced calcium, Fluo-8 fluorescence; inhibition, % at 5.6 µM; actives 0.63% (n = 330,000);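 active = inhibition above that plate's mean sample inhibition plus 3 SD, cut at about 26% in these data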;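 note: 0% = ATP-challenged DMSO wells and 100% = DMSO wells without ATP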
#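 Test system: untransfected parental CHO cell line. Compound: one dose, 5.6 µM nominal. Detection: intracellular calcium via Fluo-8 no-wash fluorescent dye. Measure: % inhibition. Benchmarks: ATP-challenged DMSO wells low, unchallenged DMSO wells high.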
# OX1R antag-2: blocks the human orexin 1 receptor. O43613. OX1R-expressing cells, FRET antagonist read-out. inhibition, % at 6.6 µM. actives 1.8% (n = 330,000). AID 485270; in the data active = inhibition mostly above about 38%, no sharp cut-off; inactive = mostly below about 40%;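 note: 0% = agonist challenge alone and 100% = reference antagonist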
# V1R ag counter: counter-screen for oxytocin receptor agonists: human V1a receptor agonists; CHO-V1R cells, Fluo-8 calcium fluorescence, agonist mode; 0% DMSO, 100% 3 nM vasopressin; P37288; activation, % at 3 µM; actives 0.25% (n = 320,000);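 active = activation above the mean activation of all tested compounds plus 3 SD, per screening run, cut at about 20% in these data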;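 note: signal is peak over basal fluorescence ratio across a 100 second FLIPR read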
# OXTR potentiator: potentiators of human oxytocin receptor; actives 0.061% (n = 320,000); activation, % at 3 µM; CHO-OTR cells, Fluo-8 calcium fluorescence, potentiator mode; 0% = oxytocin EC15, 100% = EC100; P30559;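 active = activation above that plate's cutoff, the mean activation of tested compounds plus 3 SD, cut at about 6.6% in these data, passing the limit was not always enough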;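 note: 100% uses oxytocin at 75 nM as the full agonist control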
# Target sequence (P30559 whole entry, looked up): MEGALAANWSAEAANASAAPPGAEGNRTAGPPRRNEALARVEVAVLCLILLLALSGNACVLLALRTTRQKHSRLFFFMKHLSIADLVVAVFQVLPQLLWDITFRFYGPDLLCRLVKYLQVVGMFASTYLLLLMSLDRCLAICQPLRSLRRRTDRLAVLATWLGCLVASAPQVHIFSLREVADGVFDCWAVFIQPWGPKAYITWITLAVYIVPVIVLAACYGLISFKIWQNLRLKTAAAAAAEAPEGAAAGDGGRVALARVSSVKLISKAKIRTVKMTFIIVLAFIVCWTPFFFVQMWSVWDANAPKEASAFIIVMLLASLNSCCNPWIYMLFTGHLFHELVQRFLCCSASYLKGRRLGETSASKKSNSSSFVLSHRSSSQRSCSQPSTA
#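 Measured by – Fluo-8 calcium dye fluorescence · Test system – human OTR in CHO cells · Dosing – one concentration, 3.0 µM compound · Controls – EC15 oxytocin alone as 0%, 75 nM oxytocin as 100% · Evaluation – normalized max/min fluorescence ratio, % activation · Timing – 6 min pre-incubation, 100 s read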
# OXTR ag: activates the human oxytocin receptor | P30559 | CHO-OTR cells, Fluo-8 calcium fluorescence; normalized: DMSO 0%, oxytocin 100% | activation, % at 3 µM | actives 0.32% (n = 320,000);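 active = activation above the mean of all tested compounds plus 3 SD, cutoff set per screening run, cut at about 20% in these data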;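 note: peak over basal fluorescence ratio from a 100 s FLIPR kinetic read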
# Starred values were filed as active, the others as inactive.
SMILES,OX1R antag-1,CHO parental Ca,OX1R antag-2,V1R ag counter,OXTR potentiator,OXTR ag
Oc1ccc2ccccc2c1C=Nc1ccc(N2CCOCC2)cc1,5,-5,51*,15,-13,10
C=CCNC(=O)NC(=O)COC(=O)CC(NC(N)=O)c1ccc(Cl)cc1 (centres undefined),-7,-5,12,0,-4,-1
Cc1ccc(CNC(=O)C(=O)NCC2OCCCN2S(=O)(=O)c2ccc(F)cc2)cc1 (centres undefined),-24,-21,18,2,0,0
O=C(O)CNc1nc(Cl)ccc1[N+](=O)[O-],-10,-1,64*,0,-4,0
Cc1ccc(CS(=O)(=O)c2ncc(Cl)c(C(=O)Nc3ccc(OC(F)F)cc3)n2)cc1,51*,59*,25,3,-9,-2
CCOC(=O)/C(=C/C=C1\Sc2ccccc2N1CC)C(C)=O,30,28*,41,49*,-17,46*
O=S(=O)(Nc1nc2ccccc2nc1Cl)c1ccccc1C(F)(F)F,-1,1,16,1,-3,1
CC1CN(C(=O)COC(=O)c2ccc(N)c([N+](=O)[O-])c2)CC(C)O1 (centres undefined),-3,-1,31,1,-4,2
COc1cc(NC(=O)c2cc3cccc(OC)c3o2)cc(C(=O)Nc2cccc(C(F)(F)F)c2)c1,24,42*,12,4,-23,1
CCc1cccc(C)c1NC(=O)CSc1ncn[nH]1,2,29*,-5,1,-3,3
O=C(Nc1ccc2nc3ccccc3nc2c1)c1ccc(Br)cc1,-3,-4,13,0,1,1
CCc1nc(Nc2ccc3c(c2)OCCO3)c2oc3ccccc3c2n1,-46,-29,14,-2,3,-2
CC(C)Cn1cnc2c(c(-c3ccccc3)c(-c3ccccc3)n2Cc2ccco2)c1=N,-18,-28,-2,8,-14,5
CCCNS(=O)(=O)c1cccc(C(=O)OCc2cc(=O)oc3cc(OC)ccc23)c1,55*,26,47,8,-29,9
COc1ccc2nc(N3CCC(C)CC3)c(C#N)cc2c1,-21,-16,58*,-1,-11,-1
CCCCC(CC)CN=C(N)NC(N)=NCCCCCCN=C(N)NC(N)=NCC(CC)CCCC (centres undefined),79*,84*,34,0,-4,-2
Cc1noc(C)c1NC(=O)Nc1cccc2c1O[C@@H](CN(C)Cc1ccc3c(c1)OCO3)[C@@H](C)CN([C@H](C)CO)C2=O,4,1,8,1,10,2
Cc1cc(OC(F)F)ccc1NC(=O)Nc1ccc([N+](=O)[O-])cc1,32,57*,24,7,-6,12
CN(C)S(=O)(=O)N1CCC(Oc2cccc(C(=O)N3CCSCC3)c2)CC1,-18,-10,24,2,-6,0
CCCCCOc1ccc(C(=O)CCC(=O)N2CCCC2)cc1,-38,-7,10,6,-9,4
CCN1/C(=C/C=C/c2oc3ccc4ccccc4c3[n+]2CC)Oc2ccc3ccccc3c21,76*,64*,14,45*,-6,39*
O=C(NNC(=O)c1cc([N+](=O)[O-])ccc1Cl)c1cccs1,-4,-4,46*,0,-13,-1
COc1cc(C(=O)NCCNc2nc3cc(C)ccc3cc2C#N)cc(OC)c1OC,-16,-17,54*,-1,-5,-3
FC(F)(F)c1cccc(NC(=S)N2CCN(c3cccc(C(F)(F)F)c3)CC2)c1,-6,69*,16,5,-13,2
CC(=O)/C=C/c1ccccc1O,0,-4,18,1,0,0
SMILES,OX1R antag-1,CHO parental Ca,OX1R antag-2,V1R ag counter,OXTR potentiator,OXTR ag
CCOC(=O)c1cc2c(C)n(-c3ccc(C)cc3)c(C)c2ccc1=O,-13,-8,41*,9,-23,12
COc1ccc(Cn2c3ccc(OC)cc3c3nc4ccccc4nc32)cc1,3,-3,2,-1,-4,-1
COCCn1c(SC(C)C(=O)Nc2ccc(N3CCOCC3)cc2)nnc1-c1ccncc1 (centres undefined),-2,-1,20,-1,-4,0
Cc1ccc(/C=C2\SC(N3CCCCC3)=NC2=O)cc1,-11,-14,16,0,-2,-2
CCCc1nnc2n1N=C(c1ccc(C)cc1)CS2,-26,-12,20,-1,-2,-3
CCC/C(C)=N/NC(=O)c1ccccc1O,8,-15,9,2,-9,3
NS(=O)(=O)c1ccc(CCNC(=O)CSc2ccc(Cl)cc2)cc1,40,35*,5,8,-9,3
Cc1ccc(CCNC(=O)CSCc2ccc(F)cc2)cc1,-12,-13,11,0,-6,-1
CCN(C(=O)COC(=O)/C(C#N)=C/c1ccc(N(C)C)cc1)C1CCS(=O)(=O)C1 (centres undefined),8,-1,8,1,-5,2
Cc1onc(-c2ccccc2)c1-c1nnc(-c2ccccc2C(F)(F)F)o1,-31,-24,12,0,1,-3
Cc1cc(N2C(=O)C(O)=C(C(=O)c3ccco3)C2c2ccccc2F)no1 (centres undefined),-18,-4,9,1,-9,-1
Cc1cccc(-n2c(C)cc(C=C3C(=O)c4ccccc4C3=O)c2C)c1,-27,-19,21,1,-4,0
Cc1ccc(C)c(-n2sc3ccc(F)cc3c2=O)c1,38,45*,20,9,-8,17
Cc1ccc(C)c(NS(=O)(=O)c2cc(C(=O)NCC3CCCO3)ccc2C)c1 (centres undefined),-17,-10,6,5,-1,0
CC(=O)OCCCNc1cc(Sc2ccc(Cl)cc2)c2nonc2c1[N+](=O)[O-],16,2,9,0,-8,-1
CN(C)C(/C=C/Nc1ccc([N+](=O)[O-])cc1)=C(C#N)C#N,-4,-6,58*,1,-7,1
Cc1cc(C)c(C#N)c(SCc2[nH]nc3c2C(c2ccc(F)cc2)C(C#N)=C(N)O3)n1 (centres undefined),-33,-17,75*,-1,-5,0
O=C1c2cccc3cccc(c23)C(=O)N1c1nncs1,-25,-12,75*,0,-2,-1
O=C(N/N=C/c1ccc(Cl)c([N+](=O)[O-])c1)c1cnccn1,-10,-12,57*,0,-4,1
